Assay results collected from several papers.
EGFR: Epidermal growth factor receptor (EGFR, Homo sapiens, UniProt P00533)
EGFR del752-759: Epidermal growth factor receptor (EGFR, Homo sapiens, UniProt P00533, del752-759)
EGFR L858R/T790M: Epidermal growth factor receptor (EGFR, Homo sapiens, UniProt P00533, L858R/T790M)

`Cc1ccc(NC(=O)c2ccnc(C(F)(F)F)c2)cc1-c1cc(OCCO)nc(N2CCOCC2)c1` has a remaining binding of 100% (Epidermal growth factor receptor (EGFR, Homo sapiens, UniProt P00533, G719S); binding; 1 µM).
The remaining binding of `CCCCC(=O)Nc1ccc(-c2ccc3ncn(CCC)c(=O)c3c2)cn1` is reported as 100% (Epidermal growth factor receptor (EGFR, Homo sapiens, UniProt P00533, T790M); binding; competition with immobilised ligand; 0.5 µM).
The remaining binding of `C1=C/COCc2cc(ccc2OCCN2CCCC2)Nc2nccc(n2)-c2cccc(c2)COC/1` is reported as 67% (Epidermal growth factor receptor (EGFR, Homo sapiens, UniProt P00533, A750P/del747-749); binding; 0.1 µM).
`N#Cc1ccc(NC(=O)Nc2ccccc2)cc1` gave a remaining binding of 75% (Epidermal growth factor receptor (EGFR, Homo sapiens, UniProt P00533, L858R); cell-free assay; competition with immobilised ligand; 25 µM).
The inhibition of `C=CC(=O)N1CCC([C@@H]2CCNc3c(C(N)=O)c(-c4ccc(Oc5ccccc5)cc4)nn32)CC1` is reported as 92% (Epidermal growth factor receptor (EGFR, Homo sapiens, UniProt P00533, G719C); cell-free assay; 1 µM).
With `CS(=O)(=NC#N)c1ccccc1Nc1nc(Nc2ccnc(CO)c2)ncc1Cl` (centres unmarked) the remaining activity was 99.4% (EGFR; enzyme activity; inhibitor; radiometric; 1 µM).
`CN1CCN(C(=O)c2ccc(NC(=O)Nc3ccc(N(C)c4ccnc(Nc5ccc(CS(C)(=O)=O)cc5)n4)cc3)cc2)CC1` gave a remaining binding of 100% (EGFR del752-759; binding; 1 µM).
For `CC#CC(=O)N1CCC[C@H]1c1nc(-c2ccc(C(=O)Nc3ccccn3)cc2)c2c(N)nccn12`, the inhibition was 2% (EGFR L858R/T790M; enzyme activity; inhibitor; 1 µM).
`COc1ccc2oc(-c3ccc4nc(N)oc4c3)c/c(=N\c3ccccc3NC(=O)CCN)c2c1` gave a remaining signal of 106% (EGFR L858R/T790M; cell-free assay; 1 µM).
With `C#Cc1cnc(Nc2ccc(CO)nc2)nc1Nc1ccccc1S(C)(=O)=NC#N` (centres unmarked) the remaining activity was 75.6% (EGFR; enzyme activity; inhibitor; radiometric; 1 µM).
For `C[C@H]1CC[C@H](n2c3cnccc3c3cnc(Nc4ccc5c(n4)CCN(C(=O)CO)C5)nc32)CC1`, the remaining signal was 82% (Epidermal growth factor receptor (EGFR, Homo sapiens, UniProt P00533, L861Q); cell-free assay; 1 µM).
`CO[C@@H]1[C@H](N(C)C(=O)c2ccccc2)C[C@H]2O[C@]1(C)n1c3ccccc3c3c4c(c5c6ccccc6n2c5c31)C(=O)NC4` gave an inhibition of 10% (Epidermal growth factor receptor (EGFR, Homo sapiens, UniProt P00533, del747-752/P753S); enzyme activity; inhibitor; 1 µM).
`CNC(=O)c1ccccc1Nc1nc(Nc2ccc(CO)cc2)ncc1Cl` has a remaining activity of 7.68% (EGFR; enzyme activity; inhibitor; radiometric; 1 µM).
`COc1ccc2[nH]c3c4[nH]c5ccc(OC)cc5c4c4c(c3c2c1)C(=O)NC4=O` has a remaining binding of 68% (EGFR del752-759; binding; 1 µM).
